According to ChEMBL document CHEMBL2151030, “Improving the solubility of a new class of antiinflammatory pharmacodynamic hybrids, that release nitric oxide and inhibit cycloxygenase-2 isoenzyme” (Eur J Med Chem, 2012):

Legend:
Type in all cases: cell-based
[1] = biological target: T1, Prostaglandin G/H synthase 1 (Mus musculus) (UniProt P22437); assay: Inhibition of COX1-mediated PGE2 production in mouse J774 cells at 10 uM preincubated for 15 mins measured after 30 mins by radioimmunoassay relative to control
T1 sequence (whole entry): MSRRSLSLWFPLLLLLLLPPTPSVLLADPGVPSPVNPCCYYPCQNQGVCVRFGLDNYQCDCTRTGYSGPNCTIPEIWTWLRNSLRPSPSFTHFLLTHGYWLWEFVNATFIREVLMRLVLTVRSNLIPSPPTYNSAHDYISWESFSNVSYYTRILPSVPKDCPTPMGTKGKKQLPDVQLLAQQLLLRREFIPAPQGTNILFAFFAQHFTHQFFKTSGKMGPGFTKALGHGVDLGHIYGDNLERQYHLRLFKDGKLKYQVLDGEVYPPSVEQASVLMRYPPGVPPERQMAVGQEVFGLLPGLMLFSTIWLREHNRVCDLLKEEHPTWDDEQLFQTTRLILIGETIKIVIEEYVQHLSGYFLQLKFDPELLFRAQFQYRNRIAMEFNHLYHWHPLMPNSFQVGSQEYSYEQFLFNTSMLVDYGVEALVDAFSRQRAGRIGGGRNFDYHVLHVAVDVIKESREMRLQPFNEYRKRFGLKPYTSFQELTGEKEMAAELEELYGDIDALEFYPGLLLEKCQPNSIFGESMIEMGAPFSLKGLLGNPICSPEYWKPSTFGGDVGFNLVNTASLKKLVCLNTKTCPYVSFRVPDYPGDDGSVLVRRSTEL
In short: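 Murine J774 macrophages in DMEM with 10% FBS, glutamine, HEPES, pyruvate and antibiotics, adhered 2 h at 37 °C in 5% CO2. Medium was refreshed, cells were pretreated with compound for 15 min, then given 15 μM arachidonic acid for 30 min at 37 °C. PGE2 in supernatant was measured by RIA as % inhibition versus control, triplicate wells, mean of three experiments.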

J774 = assay: Selectivity index, ratio of IC50 for COX1-mediated PGE2 production to IC50 for COX2-mediated PGE2 production in mouse J774 cells
In short: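 Ratio of the COX-1 IC50 to the COX-2 IC50, both from PGE2 RIA in J774 cells. For COX-1, cells were given compound for 15 min, then 15 μM arachidonic acid for 30 min; lower concentrations (0.01–1 μM) were tested when warranted. For COX-2, cells were given LPS 10 µg/mL for 24 h with compound at 0.01–10 μM. IC50 came from a sigmoidal variable-slope fit.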

[2] = biological target: T2, Prostaglandin G/H synthase 2 (Mus musculus) (UniProt Q05769); assay: Inhibition of COX2-mediated PGE2 production in LPS-induced mouse J774 cells by radioimmunoassay relative to control; design: concentration or dose not given beside the values; details: concentration not given here
T2 sequence (whole entry): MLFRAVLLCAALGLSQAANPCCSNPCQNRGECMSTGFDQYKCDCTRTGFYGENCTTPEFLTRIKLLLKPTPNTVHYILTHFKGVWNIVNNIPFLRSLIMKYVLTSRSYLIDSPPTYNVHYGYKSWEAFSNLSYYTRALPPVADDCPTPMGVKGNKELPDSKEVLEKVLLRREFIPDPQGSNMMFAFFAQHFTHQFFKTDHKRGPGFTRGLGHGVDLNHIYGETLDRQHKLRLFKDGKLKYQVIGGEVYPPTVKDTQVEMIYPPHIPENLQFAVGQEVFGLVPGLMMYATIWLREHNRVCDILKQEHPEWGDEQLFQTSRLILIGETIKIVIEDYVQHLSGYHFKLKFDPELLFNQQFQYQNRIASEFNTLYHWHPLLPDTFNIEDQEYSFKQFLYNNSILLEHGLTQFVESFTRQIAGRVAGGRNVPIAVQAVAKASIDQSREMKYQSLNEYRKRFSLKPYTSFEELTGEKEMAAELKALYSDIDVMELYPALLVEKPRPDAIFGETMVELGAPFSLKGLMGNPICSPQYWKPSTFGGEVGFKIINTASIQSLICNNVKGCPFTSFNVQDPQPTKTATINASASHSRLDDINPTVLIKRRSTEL
In short: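 J774 cells, cultured as for the COX-1 assay, were stimulated 24 h with E. coli LPS (10 µg/mL) to induce COX-2, with or without compound at 0.01–10 μM. Supernatant PGE2 was measured by RIA as % inhibition versus control, triplicate wells, mean of three experiments. IC50 came from a sigmoidal variable-slope dose-response fit.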

[3] = biological target: T3, Prostaglandin G/H synthase 1 (Mus musculus, UniProt P22437); assay: Inhibition of COX1-mediated PGE2 production in mouse J774 cells preincubated for 15 mins measured after 30 mins by radioimmunoassay
T3 sequence (P22437 whole entry): T1 sequence (whole entry)
In short: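 Murine J774 macrophages in DMEM/10% FBS, adhered 2 h at 37 °C. […] Supernatant PGE2 measured by RIA. Triplicate wells, mean of three experiments; IC50 by sigmoidal variable-slope fit.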

[4] = biological target: T4, Prostaglandin G/H synthase 2 (Mus musculus, UniProt Q05769); assay: Inhibition of COX2-mediated PGE2 production in LPS-induced mouse J774 cells by radioimmunoassay
T4 sequence (Q05769 whole entry): T2 sequence (whole entry)
In short: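 J774 murine macrophages stimulated 24 h with E. coli LPS (10 µg/mL) to induce COX-2, with or without compound (0.01–10 μM). Supernatant PGE2 measured by RIA; percent inhibition against controls. Triplicate wells, mean of three experiments; IC50 from sigmoidal variable-slope fit.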

inhibition [1] | inhibition [2] | IC50 [3] | IC50 [4] | Compound | Ratio IC50 (J774)
10% | 100% | > 10 µM | 0.22 µM | Cc1c(C(N)C(=O)OCCCCO)cc(-c2ccc(S(C)(=O)=O)cc2)n1-c1ccc(F)cc1 (stereo not given) | > 45.5
15% | 59% | > 10 µM | 1.41 µM | Cc1c(C(N)C(=O)OCCCCO[N+](=O)[O-])cc(-c2ccc(S(C)(=O)=O)cc2)n1-c1cccc(F)c1 (stereo not given) | > 7.09
23% | 100% | > 10 µM | 0.76 µM | Cc1c(C(N)C(=O)OCCCO)cc(-c2ccc(S(C)(=O)=O)cc2)n1-c1ccc(F)cc1 (stereo not given) | > 13.2
